We go through 20 molecules from ChEMBL document CHEMBL3992557, “Synthesis and biological evaluation of novel N3-substituted dihydropyrimidine derivatives as T-type calcium channel blockers and their efficacy as analgesics in mouse models of inflammatory pain” (Bioorg Med Chem, 2017).

The target of data set [1] is T1, Voltage-dependent T-type calcium channel subunit alpha-1H (Homo sapiens, UniProt O95180). Nature of the data set: Inhibition of GFP-fused Cav3.2-alpha1 (unknown origin) expressed in human tsA-201 cells at 10 uM at holding potential of -110 mV by whole cell patch clamp method relative to control. Format: cell-based. Summed up: (§1)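 HEK tsA-201 cells transfected by calcium phosphate with channel DNA plus GFP marker, moved to 30°C at 16-18 h, recorded two days later. Whole-cell patch clamp used Ba2+ (20 mM) external solution, pH 7.4, with CsCl-based internal solution. Recordings were P/4 leak-subtracted, 10 kHz sampling. Compound at 10 µM, DMSO ≤0.1% final, reported as % current inhibition. Cav2.2 n=3.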
T1 sequence (O95180 whole entry, the tested form may be a part): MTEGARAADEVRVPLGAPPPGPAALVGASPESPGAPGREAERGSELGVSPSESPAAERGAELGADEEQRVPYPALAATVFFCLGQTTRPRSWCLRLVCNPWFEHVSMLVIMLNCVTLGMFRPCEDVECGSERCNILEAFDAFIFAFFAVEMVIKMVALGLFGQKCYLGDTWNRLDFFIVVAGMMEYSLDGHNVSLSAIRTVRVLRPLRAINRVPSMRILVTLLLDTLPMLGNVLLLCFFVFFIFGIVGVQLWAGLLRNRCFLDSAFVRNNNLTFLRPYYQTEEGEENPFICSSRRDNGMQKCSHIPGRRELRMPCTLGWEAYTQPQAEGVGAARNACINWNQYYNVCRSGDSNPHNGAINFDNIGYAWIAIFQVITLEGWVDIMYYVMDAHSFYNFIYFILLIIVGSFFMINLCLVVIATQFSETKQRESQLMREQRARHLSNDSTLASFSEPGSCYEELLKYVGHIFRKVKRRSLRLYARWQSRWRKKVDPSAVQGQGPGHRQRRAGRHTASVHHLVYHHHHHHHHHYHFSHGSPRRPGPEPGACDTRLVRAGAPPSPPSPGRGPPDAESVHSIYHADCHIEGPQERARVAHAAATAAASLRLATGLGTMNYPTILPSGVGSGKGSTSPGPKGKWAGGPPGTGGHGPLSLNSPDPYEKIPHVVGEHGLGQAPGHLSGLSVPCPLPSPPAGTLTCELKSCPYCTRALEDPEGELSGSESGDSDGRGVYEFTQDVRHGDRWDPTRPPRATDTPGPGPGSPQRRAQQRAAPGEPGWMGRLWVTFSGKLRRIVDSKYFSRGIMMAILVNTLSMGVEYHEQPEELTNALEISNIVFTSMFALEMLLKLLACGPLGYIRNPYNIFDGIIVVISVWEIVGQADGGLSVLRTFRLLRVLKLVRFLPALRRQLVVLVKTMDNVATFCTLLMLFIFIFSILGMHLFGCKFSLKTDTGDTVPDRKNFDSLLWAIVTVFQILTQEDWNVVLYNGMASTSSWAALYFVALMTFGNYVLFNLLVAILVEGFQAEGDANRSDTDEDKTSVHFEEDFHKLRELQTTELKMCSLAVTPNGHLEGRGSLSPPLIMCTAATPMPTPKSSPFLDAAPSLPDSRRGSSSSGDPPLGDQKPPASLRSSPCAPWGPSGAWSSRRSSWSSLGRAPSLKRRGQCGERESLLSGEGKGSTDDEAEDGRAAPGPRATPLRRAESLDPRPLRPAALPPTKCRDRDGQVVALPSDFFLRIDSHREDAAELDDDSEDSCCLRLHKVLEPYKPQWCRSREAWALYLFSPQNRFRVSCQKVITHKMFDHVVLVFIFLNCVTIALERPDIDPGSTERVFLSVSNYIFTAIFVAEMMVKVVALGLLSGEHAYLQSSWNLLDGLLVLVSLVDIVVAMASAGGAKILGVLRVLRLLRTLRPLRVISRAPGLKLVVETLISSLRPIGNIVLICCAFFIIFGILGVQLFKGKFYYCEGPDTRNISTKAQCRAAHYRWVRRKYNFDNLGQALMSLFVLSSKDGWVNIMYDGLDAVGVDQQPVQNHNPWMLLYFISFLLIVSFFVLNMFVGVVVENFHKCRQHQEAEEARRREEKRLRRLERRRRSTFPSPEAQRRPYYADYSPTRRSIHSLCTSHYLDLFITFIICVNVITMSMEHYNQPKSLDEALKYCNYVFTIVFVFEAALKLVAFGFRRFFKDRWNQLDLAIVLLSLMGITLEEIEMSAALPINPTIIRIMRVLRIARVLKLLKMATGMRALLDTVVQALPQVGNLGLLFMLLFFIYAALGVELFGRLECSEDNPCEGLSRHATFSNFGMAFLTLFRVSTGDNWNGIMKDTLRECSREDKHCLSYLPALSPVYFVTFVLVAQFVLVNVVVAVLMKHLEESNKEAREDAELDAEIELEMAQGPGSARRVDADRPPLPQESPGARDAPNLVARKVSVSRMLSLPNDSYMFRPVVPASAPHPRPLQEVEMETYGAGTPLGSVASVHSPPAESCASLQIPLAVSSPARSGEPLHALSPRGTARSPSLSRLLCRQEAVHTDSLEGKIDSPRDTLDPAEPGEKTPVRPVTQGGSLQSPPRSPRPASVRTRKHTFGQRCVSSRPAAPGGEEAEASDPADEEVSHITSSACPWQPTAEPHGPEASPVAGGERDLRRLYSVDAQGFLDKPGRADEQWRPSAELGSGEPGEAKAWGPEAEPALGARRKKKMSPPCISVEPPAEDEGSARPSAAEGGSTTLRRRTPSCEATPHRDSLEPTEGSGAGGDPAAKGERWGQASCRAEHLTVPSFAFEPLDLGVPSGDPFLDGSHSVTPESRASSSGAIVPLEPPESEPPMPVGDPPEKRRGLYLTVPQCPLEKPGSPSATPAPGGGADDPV

For data set [2], the target named is Cav1.2 (voltage-dependent L-type calcium channel subunit alpha-1C) (Rattus norvegicus, UniProt P22002). Nature of the data set: (§2) Inhibition of GFP-fused rat Cav1.2 expressed in human tsA-201 cells co-expressing Cavbeta1b/Cavalpha2delta1 assessed as tonic block at 10 uM at holding potential of -90 mV by whole cell patch clamp method relative to control. Format: cell-based. Summed up: (§3)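 tsA-201 cells were co-transfected with rat Cav1.2 plus Cavβ1b and Cavα2δ1 (5 µg each) and a GFP marker, then kept 2 days (30°C after 16-18 h). Whole-cell patch clamp used 20 mM BaCl2 bath, P/4 leak correction, 10 kHz sampling. Tonic resting-state block at 10 µM was given as % current inhibition. Final DMSO ≤0.1%.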
Cav1.2 (voltage-dependent L-type calcium channel subunit alpha-1C), sequence (P22002 whole entry, the tested form may be a part): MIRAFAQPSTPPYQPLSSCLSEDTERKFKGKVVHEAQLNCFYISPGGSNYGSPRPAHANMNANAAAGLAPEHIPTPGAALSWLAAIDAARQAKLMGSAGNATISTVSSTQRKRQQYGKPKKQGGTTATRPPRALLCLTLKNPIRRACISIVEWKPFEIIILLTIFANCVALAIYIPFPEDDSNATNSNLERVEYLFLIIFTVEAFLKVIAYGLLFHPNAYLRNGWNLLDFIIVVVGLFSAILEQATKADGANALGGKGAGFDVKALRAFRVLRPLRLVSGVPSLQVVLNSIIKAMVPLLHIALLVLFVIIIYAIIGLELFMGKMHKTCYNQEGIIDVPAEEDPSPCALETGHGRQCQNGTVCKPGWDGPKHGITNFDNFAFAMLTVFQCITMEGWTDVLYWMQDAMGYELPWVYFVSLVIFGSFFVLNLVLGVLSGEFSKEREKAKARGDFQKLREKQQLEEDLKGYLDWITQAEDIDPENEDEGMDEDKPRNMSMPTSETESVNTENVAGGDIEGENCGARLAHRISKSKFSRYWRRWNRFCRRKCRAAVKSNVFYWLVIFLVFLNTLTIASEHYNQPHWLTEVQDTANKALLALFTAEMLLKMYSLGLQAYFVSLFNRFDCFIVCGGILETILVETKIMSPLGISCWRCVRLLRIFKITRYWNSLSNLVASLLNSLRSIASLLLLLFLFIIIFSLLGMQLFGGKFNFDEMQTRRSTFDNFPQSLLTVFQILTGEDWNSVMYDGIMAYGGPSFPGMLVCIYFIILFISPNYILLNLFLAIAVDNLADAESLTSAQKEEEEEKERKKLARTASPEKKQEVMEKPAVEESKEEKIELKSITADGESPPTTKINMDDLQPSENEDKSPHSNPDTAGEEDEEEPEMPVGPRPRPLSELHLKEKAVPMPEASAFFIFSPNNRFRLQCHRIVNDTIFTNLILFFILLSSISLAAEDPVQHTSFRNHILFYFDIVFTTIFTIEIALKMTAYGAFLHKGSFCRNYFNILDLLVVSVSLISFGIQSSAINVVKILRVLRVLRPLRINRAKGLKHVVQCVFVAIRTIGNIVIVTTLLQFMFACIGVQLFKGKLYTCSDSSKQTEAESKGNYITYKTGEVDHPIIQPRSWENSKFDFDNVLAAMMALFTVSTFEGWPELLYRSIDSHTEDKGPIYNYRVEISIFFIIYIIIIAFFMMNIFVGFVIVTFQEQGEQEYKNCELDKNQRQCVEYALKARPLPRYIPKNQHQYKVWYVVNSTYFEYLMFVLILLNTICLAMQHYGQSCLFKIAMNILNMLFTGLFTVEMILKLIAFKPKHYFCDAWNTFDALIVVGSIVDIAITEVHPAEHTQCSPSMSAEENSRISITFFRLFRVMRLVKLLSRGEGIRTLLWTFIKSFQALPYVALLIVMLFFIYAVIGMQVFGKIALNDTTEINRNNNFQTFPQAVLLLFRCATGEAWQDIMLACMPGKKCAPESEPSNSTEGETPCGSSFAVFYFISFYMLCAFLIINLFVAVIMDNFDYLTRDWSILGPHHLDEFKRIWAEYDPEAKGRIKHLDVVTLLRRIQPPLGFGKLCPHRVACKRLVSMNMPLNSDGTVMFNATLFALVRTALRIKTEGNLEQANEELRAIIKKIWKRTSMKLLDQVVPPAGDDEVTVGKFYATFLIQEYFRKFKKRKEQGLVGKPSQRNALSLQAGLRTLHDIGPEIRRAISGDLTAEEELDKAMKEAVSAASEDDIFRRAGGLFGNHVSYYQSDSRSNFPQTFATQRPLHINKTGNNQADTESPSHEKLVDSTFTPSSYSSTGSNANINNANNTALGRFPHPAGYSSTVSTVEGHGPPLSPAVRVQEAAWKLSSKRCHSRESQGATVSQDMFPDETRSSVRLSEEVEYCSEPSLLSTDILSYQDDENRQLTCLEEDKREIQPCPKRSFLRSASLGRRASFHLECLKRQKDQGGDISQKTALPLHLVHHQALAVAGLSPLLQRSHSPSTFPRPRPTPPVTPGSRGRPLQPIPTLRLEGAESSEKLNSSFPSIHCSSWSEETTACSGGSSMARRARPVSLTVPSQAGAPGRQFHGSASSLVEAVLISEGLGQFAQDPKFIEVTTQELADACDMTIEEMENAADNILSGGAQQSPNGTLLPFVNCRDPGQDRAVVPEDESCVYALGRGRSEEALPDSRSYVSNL
(In patch-clamp work, channel activity is measured electrically.)

Data set [3] has as its target Voltage-dependent L-type calcium channel subunit alpha-1C (Rattus norvegicus, UniProt P22002). The description is as §2. Format: cell-based. Conditions: 10 µM. Summed up:
as §3

For data set [4], the system named is Mus musculus. Nature of the data set: Analgesic activity in CFA-induced mechanical hyperalgesia C57BL/6J mouse model assessed as mechanical paw withdrawal threshold at 1 ug/10 uL administered intrathecally 2 days after CFA injection measured at 20 to 150 mins post dose. The format is functional. Summed up: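 C57BL/6J male mice, 7-9 weeks; 30 µl CFA injected into right hind paw; 2 days later single intrathecal dose with vehicle 1% DMSO in PBS. Paw withdrawal threshold measured blinded by digital plantar aesthesiometer at 0, 20, 45, 90 and 150 min after dosing, after ≥1 h habituation. Each paw stimulated three times. n=6 per group; mean ± S.E.M, two-way ANOVA with Bonferroni test.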

In data set [5] the target is T1, Voltage-dependent T-type calcium channel subunit alpha-1H. Nature of the data set: Inhibition of GFP-fused Cav3.2-alpha1 (unknown origin) expressed in human tsA-201 cells assessed as half inactivation potential for steady state inactivation curve at 1 uM at holding potential of -110 mV by whole cell patch clamp method (reference value: -46.27 +/- 0.57 mV). The format is cell-based.

Data set [6] concerns the target Voltage-dependent N-type calcium channel subunit alpha-1B (Homo sapiens) (UniProt Q00975). Nature of the data set: Inhibition of GFP-fused Cav2.2 (unknown origin) expressed in human tsA-201 cells assessed as at 10 uM by whole cell patch clamp method relative to control. The format is cell-based. Summed up:
as §1

The test system of data set [7] is Mus musculus. Nature of the data set: Analgesic activity in formalin-induced nociception C57BL/6J mouse model assessed as reduction in time spent licking and biting formalin injected paw per 10 uL administered intrathecally 20 mins prior to formalin injection measured up to 30 mins post formalin injection. Format: functional. Summed up:
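Adult male C57BL/6J mice (7-9 weeks). Intrathecal pretreatment at 0.3, 1 and 3 µg in 10 µl, or vehicle (1% DMSO in PBS, 10 µl). After 20 min, 20 µl of 1.25% formalin injected intraplantar into right hind paw.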

In data set [8] the target is T1, Voltage-dependent T-type calcium channel subunit alpha-1H. Nature of the data set: Inhibition of GFP-fused Cav3.2-alpha1 (unknown origin) expressed in human tsA-201 cells at holding potential of -110 mV by whole cell patch clamp method. The format is cell-based. Summed up: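 tsA-201 cells transiently expressing Cav3.2 α1 plus GFP were recorded by whole-cell patch clamp with 20 mM Ba2+ as charge carrier and P/4 leak subtraction. A dose-response curve was fitted to give IC50, n=3 cells per dose. Final DMSO ≤0.1%.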

The target is the same in data set [9]. The data set is described as follows: Inhibition of GFP-fused Cav3.2-alpha1 (unknown origin) expressed in human tsA-201 cells assessed as time required to reach steady state inhibition at 1 uM at holding potential of -110 mV by whole cell patch clamp method. The format is cell-based.
Data set [10] has the same target. Nature of the data set: Inhibition of GFP-fused Cav3.2-alpha1 (unknown origin) expressed in human tsA-201 cells assessed as half activation potential at 1 uM at holding potential of -110 mV by whole cell patch clamp method (reference value: -30.84 +/- 0.46 mV). Format: cell-based.
Data set [11] has the same target. The data set is described as follows: Inhibition of GFP-fused Cav3.2-alpha1 (unknown origin) expressed in human tsA-201 cells assessed as half activation potential at 3 uM at holding potential of -110 mV by whole cell patch clamp method (reference value: -32.07 +/- 0.8 mV). Format: cell-based.
For data set [12] the target is unchanged. The data set is described as follows: Inhibition of GFP-fused Cav3.2-alpha1 (unknown origin) expressed in human tsA-201 cells assessed as half inactivation potential for steady state inactivation curve at 3 uM at holding potential of -110 mV by whole cell patch clamp method (reference value: -47.6 +/- 0.87 mV). The format is cell-based.
For data set [13] the target is unchanged. Nature of the data set: Inhibition of GFP-fused Cav3.2-alpha1 (unknown origin) expressed in human tsA-201 cells assessed as time required to reach steady state inhibition at 3 uM at holding potential of -110 mV by whole cell patch clamp method. Format: cell-based.
The subject of data set [14] is Mus musculus. The data set is described as follows: Analgesic activity in CFA-induced mechanical hyperalgesia C57BL/6J mouse model assessed as mechanical paw withdrawal threshold at 3 ug/10 uL administered intrathecally 2 days after CFA injection measured at 90 to 150 mins post dose. The format is functional. Summed up:
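Adult male C57BL/6J mice (7-9 weeks). Right hind paw given 30 µl CFA intraplantar; 2 days later dosed intrathecally at 3 µg/10 µl, vehicle 1% DMSO in PBS. Thresholds read blinded with digital plantar aesthesiometer at 0, 20, 45, 90 and 150 min, each paw tested three times. n=6 mice per group, mean ± S.E.M, two-way ANOVA with Bonferroni post-hoc.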

Activity calls are given as the source filed them.

Voltage-dependent L-type calcium channel subunit alpha-1C, sequence (P22002 whole entry): as the sequence (P22002 whole entry, the tested form may be a part) above

A word on the inhibition: it is the drop in the measured response relative to a control, in per cent. Regarding `CCOC(=O)C1=C(C)NC(=O)N(CCC(=O)N/N=C2/C(=O)Nc3ccccc32)C1c1cccc([N+](=O)[O-])c1` (centres undefined), the inhibition in data set [1] was 50%. Besides, the inhibition at 10 µM in data set [2] turned out to be 50%.

In the case of `CCOC(=O)C1=C(C)NC(=O)N(CC/C(=N/N(C(C)=O)C(C)=O)OC(C)=O)C1c1cccc([N+](=O)[O-])c1` (centres undefined), in [1], the inhibition result is “inactive”. In data set [3], the “inhibition (INH)” value is “Not Active”.

In the case of `CCOC(=O)C1=C(C)NC(=O)N(CCC(=O)NNC(=S)Nc2ccccc2)C1c1cccc([N+](=O)[O-])c1` (centres undefined), the inhibition result in data set [1] was “inactive”. Besides, in data set [3], the “inhibition (INH)” value is on record as “Not Active”.

`CCOC(=O)C1=C(C)NC(=O)N(CCC(=O)N/N=c2\scc(-c3ccc(F)cc3)n2-c2ccccc2)C1c1cccc([N+](=O)[O-])c1` (centres undefined): the inhibition entry in data set [1] is “inactive”. Moreover, the “inhibition (INH)” value in data set [3] is “Not Active”.

Regarding `CCOC(=O)C1=C(C)NC(=O)N(CCC(=O)N/N=C/C(c2ccccc2)c2ccccc2)C1c1cccc([N+](=O)[O-])c1` (centres undefined), the inhibition in data set [1] was 70 to 95%. The inhibition at 10 µM in data set [2] lay in the range of 60 to 85%.

Regarding `CCOC(=O)C1=C(C)NC(=O)N(CCc2nnc(Nc3ccccc3)s2)C1c1cccc([N+](=O)[O-])c1` (centres undefined), in data set [1], the inhibition lay within 70 to 95%. Moreover, in data set [3], the “inhibition (INH)” value is on record as “Not Active”.

As for `CCOC(=O)C1=C(C)NC(=O)N(CCC(=O)N/N=C(/C)C(c2ccccc2)c2ccccc2)C1c1cccc([N+](=O)[O-])c1` (centres undefined), the inhibition result in data set [1] was “inactive”. Besides, the “inhibition (INH)” value in data set [3] is given as “Not Active”.

`CCOC(=O)C1=C(C)NC(=O)N(CCC(=O)N/N=C(/C)c2ccc(F)cc2)C1c1cccc([N+](=O)[O-])c1` (centres undefined): the inhibition in data set [1] was in the range of 70 to 95%. In data set [2], the inhibition at 10 µM lay within 60 to 85%.

As for `CCOC(=O)C1=C(C)NC(=O)N(CCc2nnc(Nc3ccccc3)o2)C1c1cccc([N+](=O)[O-])c1` (centres undefined), the inhibition in data set [1] lay in the range of 70 to 95%. Besides, the “inhibition (INH)” value in [3] is listed as “Not Active”.

Turning to `CCOC(=O)C1=C(C)NC(=O)N(CCC(=O)N/N=C/c2ccc(F)cc2)C1c1cccc([N+](=O)[O-])c1` (centres undefined), in data set [1], the inhibition lay in the range of 70 to 95%. Also, in data set [2], the inhibition at 10 µM fell in the range of 60 to 85%.

As to `CCOC(=O)C1=C(C)NC(=O)N(CCC(=O)N/N=C2/SCC(=O)N2c2ccccc2)C1c1cccc([N+](=O)[O-])c1` (centres undefined), in data set [1], the inhibition entry is “inactive”. Also, in [3], the “inhibition (INH)” value was “Not Active”.

The IC50 is the concentration at which inhibition is half-maximal. Turning to `CCOC(=O)C1=C(C)NC(=O)N(CCC(=O)NNC(=S)NC(c2ccccc2)c2ccccc2)C1c1cccc([N+](=O)[O-])c1` (centres undefined), in [4], the result was Active. Further, the inhibition is 70 to 95% in data set [1] and 7.64% in [6]. Moreover, the Activity in data set [5] was -51.2 mV. Besides, in data set [7], the MED came to 1 µg. In addition, the IC50 in data set [8] was 340 nM. In addition, the TIME in data set [9] is 0.133 to 0.167 h. For the same molecule, the V1/2 in data set [10] was -30.6 mV. Also, in data set [3], the “inhibition (INH)” value is “Not Active”.

Regarding `CCOC(=O)C1=C(C)NC(=O)N(CCC(=O)N/N=C\C=C\c2ccccc2)C1c1cccc([N+](=O)[O-])c1` (centres undefined), in data set [1], the inhibition fell in the range of 70 to 95%. The inhibition at 10 µM in data set [2] is 60 to 85%.

With `CCOC(=O)C1=C(C)NC(=O)N(CCC(=O)n2nc(C)cc2C)C1c1cccc([N+](=O)[O-])c1` (centres undefined), in data set [1], the inhibition entry is “inactive”. The “inhibition (INH)” value in [3] was “Not Active”.

In the case of `CCOC(=O)C1=C(C)NC(=O)N(CCC(=O)N/N=C/c2ccccc2)C1c1cccc([N+](=O)[O-])c1` (centres undefined), the V1/2 in data set [11] is -29.3 mV. The results for the inhibition in data set [1] and in data set [6] were 70 to 95% and 31.9%, respectively. The Activity in [12] is -48.8 mV; in data set [7] it was “Dose-dependent effect”. Moreover, the TIME in data set [13] was in the range of 0.133 to 0.167 h. Further, the MED in data set [7] turned out to be 3 µg. For the same molecule, the IC50 in data set [8] came to 3390 nM. Further, the result in data set [14] was Active. In addition, the inhibition at 10 µM in data set [2] is 60 to 85%.

`CCOC(=O)C1=C(C)NC(=O)N(CCC(=O)NNS(=O)(=O)c2ccccc2)C1c1cccc([N+](=O)[O-])c1` (centres undefined): the inhibition in data set [1] was determined as 50%. The inhibition at 10 µM in [2] was determined as 50%.

In the case of `CCOC(=O)C1=C(C)NC(=O)N(CCC(=O)N/N=C2/SCC(=O)N2c2ccc(C)cc2)C1c1cccc([N+](=O)[O-])c1` (centres undefined), in data set [1], the inhibition fell in the range of 70 to 95%.

Regarding `CCOC(=O)C1=C(C)NC(=O)N(CCC(=O)N/N=C(/C)CC(c2ccccc2)c2ccccc2)C1c1cccc([N+](=O)[O-])c1` (centres undefined), the inhibition in data set [1] is 70 to 95%. In [2], the inhibition at 10 µM is 60 to 85%.

In the case of `CCOC(=O)C1=C(C)NC(=O)N(CCC(=O)N/N=C(/C)c2ccccc2)C1c1cccc([N+](=O)[O-])c1` (centres undefined), the inhibition in data set [1] lay within 70 to 95%. Besides, in data set [2], the inhibition at 10 µM fell in the range of 60 to 85%.

With `CCOC(=O)C/C(C)=N\NC(=O)CCN1C(=O)NC(C)=C(C(=O)OCC)C1c1cccc([N+](=O)[O-])c1` (centres undefined), in [1], the inhibition result was “inactive”. Also, in [3], the “inhibition (INH)” value is given as “Not Active”.
